Data set [1] has as its system HeLa. In words: Cell cycle arrest in non-estrogen-sensitive human HeLa cells after 24 hrs using propidium iodide staining by flow cytometry. Type of data set: functional, cell-based. (Flow cytometry measures light scatter and fluorescence of single cells or particles in a stream.)
Data set [2] has as its system HeLa. In words: Growth inhibition of non-estrogen-sensitive human HeLa cells after 72 hrs by MTT assay. Format: functional. Put shortly: (§1)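 Cells were seeded at 8x10^3 per well and left 18 h at 37 °C, 5% CO2, then exposed 72 h to compound at several concentrations from 10 mM DMSO stocks (final DMSO ≤0.25%). Jurkat, RS4;11 and SEM were grown in RPMI-1640; H295R in DMEM-F12 with 2% FBS plus insulin-transferrin-selenium. Viability read by MTT.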

Data set [3] is described as follows: Growth inhibition of non-estrogen-sensitive human SEM cells after 72 hrs by MTT assay. Format: functional. Put shortly:
as §1

The target in data set [4] is T1, Aromatase (Homo sapiens, UniProt P11511).
T1 sequence (P11511 whole entry): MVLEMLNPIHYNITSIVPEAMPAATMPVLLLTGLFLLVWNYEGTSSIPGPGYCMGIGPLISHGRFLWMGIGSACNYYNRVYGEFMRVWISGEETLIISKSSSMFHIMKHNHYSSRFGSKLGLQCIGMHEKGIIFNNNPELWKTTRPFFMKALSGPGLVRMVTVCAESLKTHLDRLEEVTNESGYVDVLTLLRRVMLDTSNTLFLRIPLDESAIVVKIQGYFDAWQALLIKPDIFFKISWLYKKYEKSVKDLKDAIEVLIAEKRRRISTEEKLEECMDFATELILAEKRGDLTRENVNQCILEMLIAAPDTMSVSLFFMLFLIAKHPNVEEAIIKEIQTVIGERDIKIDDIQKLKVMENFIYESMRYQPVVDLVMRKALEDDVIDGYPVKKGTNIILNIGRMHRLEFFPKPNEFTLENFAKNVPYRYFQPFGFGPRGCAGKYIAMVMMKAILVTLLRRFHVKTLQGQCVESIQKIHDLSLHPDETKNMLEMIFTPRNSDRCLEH
In words: Inhibition of aromatase in human H295R cells using [1beta-3H(N)]-androst-4-ene-3,17-dione as substrate assessed as residual activity at 5 uM after 24 hrs by tritiated water release assay.

Data set [5] concerns Jurkat. Nature of the data set: Growth inhibition of non-estrogen-sensitive human Jurkat cells after 72 hrs by MTT assay. Format: functional. Put shortly: as §1
In general terms: Tetrazolium dyes change colour on reduction, which living cells bring about.

Data set [6] concerns NCI-H295R. Nature of the data set: Growth inhibition of estrogen-sensitive human NCI-H295R cells after 72 hrs by MTT assay. Format: functional. Put shortly:
as §1

The test system of data set [7] is HT-29. Nature of the data set: Growth inhibition of non-estrogen-sensitive human HT-29 cells after 72 hrs by MTT assay. Format: functional. To be noted: HT-29, 72 h. An outline of the steps:
as §1

In data set [8] the test system is MCF7. In words: Cell cycle arrest in estrogen-sensitive human MCF7 cells after 24 hrs using propidium iodide staining by flow cytometry. Format: functional, cell-based.
The test system of data set [9] is IGROV-1. Nature of the data set: Growth inhibition of estrogen-sensitive human IGROV1 cells after 72 hrs by MTT assay. Format: functional. To be noted: IGROV-1, 72 h. An outline of the steps:
as §1

In data set [10] the target is T1, Aromatase. Nature of the data set: Inhibition of CYP19 in human H295R cells using [1beta-3H(N)]-androst-4-ene-3,17-dione at 5 uM after 24 hrs by tritiated water release assay. Format: cell-based. Put shortly:
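Cells were then incubated 2 h with 0.5 µM [1β-3H(N)]-androst-4-ene-3,17-dione. Read-out is tritiated water release, expressed as % of untreated cells. Means ± SEM of two independent experiments, each in triplicate.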

Data set [11] in a line: Growth inhibition of non-estrogen-sensitive human RS4:11 cells after 72 hrs by MTT assay. Type of data set: functional. Particulars: RS4-11, 72 h. An outline of the steps:
as §1

Data set [12] deals with OVCAR-3. Nature of the data set: Growth inhibition of estrogen-sensitive human OVCAR3 cells after 72 hrs by MTT assay. Particulars: OVCAR-3, 72 h. Format: functional. An outline of the steps:
as §1

For data set [13], the system named is MCF7. In words: Growth inhibition of estrogen-sensitive human MCF7 cells after 72 hrs by MTT assay. Type of data set: functional. Particulars: MCF7, 72 h. Put shortly: as §1

Calls of active or inactive are those of the source. No cut-off for these calls is given here.

From ChEMBL document CHEMBL2440047, “Design, synthesis, and structure-activity relationships of azolylmethylpyrroloquinolines as nonsteroidal aromatase inhibitors” (J Med Chem, 2013) come the findings set out here.

For orientation: GI50 means the concentration that inhibits growth by half. Consider `N#Cc1ccc(C(c2ccc(C#N)cc2)n2cncn2)cc1` [LETROZOLE], for which the Activity entry in data set [1] and in [8] was “inactive” throughout. Moreover, the GI50 in data set [2], in data set [3], in data set [5], in [6], in data set [7] and in [9] was over 100 µM throughout. Further, the GI50 in data set [11], in data set [12] and in data set [13] was over 100 µM throughout. For the same compound, the activity at 5 µM in [4] amounted to 32%. Further, the “inhibition (INH)” value in [10] is reported as “Active”.
